According to ChEMBL document CHEMBL1129534, “Antitumor agents. 163. Three-dimensional quantitative structure-activity relationship study of 4'-O-demethylepipodophyllotoxin analogs using the modified CoMFA/q2-GRS approach” (J Med Chem, 1996):
Several values for one entry are separate records, joined by “and”; a condition that tells them apart may be missing. Identical values can stand only once.

target: DNA topoisomerase II (Homo sapiens) (UniProt P11388+Q02880); assay: Compound tested for ability to form a cellular covalent topoisomerase II-DNA complex.; assay type: functional
Summary of the method: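 Read-out is intracellular covalent topoisomerase II–DNA complex formation, scored as the percentage of cellular protein–DNA complex formed (PCPDCF). For CoMFA modelling the values were transformed to ln(PCPDCF + 1).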

Row | SMILES | Protein-DNA complex formation
1 | COc1cc([C@@H]2c3cc4c(cc3[C@@H](NCCCO)[C@H]3COC(=O)[C@H]23)OCO4)cc(OC)c1O | 89.2%
2 | COc1cc([C@@H]2c3cc4c(cc3[C@@H](NC(=O)c3ccc(OC(C)=O)cc3)[C@H]3COC(=O)[C@H]23)OCO4)cc(OC)c1O | 137%
3 | COc1cc([C@@H]2c3cc4c(cc3[C@@H](Nc3ccccc3F)[C@H]3COC(=O)[C@H]23)OCO4)cc(OC)c1O | 121%
4 | COc1cc([C@@H]2c3cc4c(cc3[C@@H](NC(=O)c3ccccc3O)[C@H]3COC(=O)[C@H]23)OCO4)cc(OC)c1O | 160%
5 | COc1cc([C@@H]2c3cc4c(cc3[C@@H](Nc3cccc(C#N)c3)[C@H]3COC(=O)[C@H]23)OCO4)cc(OC)c1O | 137%
6 | COc1cc([C@@H]2c3cc4c(cc3[C@@H](NCc3cccc([N+](=O)[O-])c3)[C@H]3COC(=O)[C@H]23)OCO4)cc(OC)c1O | 130%
7 | COc1cc([C@@H]2c3cc4c(cc3[C@@H](OC(=O)c3cccc(N)c3)[C@H]3COC(=O)[C@H]23)OCO4)cc(OC)c1O | 100%
8 | COc1cc([C@@H]2c3cc4c(cc3[C@@H](OC(=O)c3ccccc3)[C@H]3COC(=O)[C@H]23)OCO4)cc(OC)c1O | 94%
9 | COC(=O)c1ccc(N[C@@H]2c3cc4c(cc3[C@@H](c3cc(OC)c(O)c(OC)c3)[C@H]3C(=O)OC[C@@H]32)OCO4)cc1O | 129%
10 | COc1cc([C@@H]2c3cc4c(cc3[C@@H](NCc3cccc(N)c3)[C@H]3COC(=O)[C@H]23)OCO4)cc(OC)c1O | 191%
11 | COc1ccc(N[C@@H]2c3cc4c(cc3[C@@H](c3cc(OC)c(O)c(OC)c3)[C@H]3C(=O)OC[C@@H]32)OCO4)cc1OC | 180%
12 | COC(=O)c1cc(N[C@@H]2c3cc4c(cc3[C@@H](c3cc(OC)c(O)c(OC)c3)[C@H]3C(=O)OC[C@@H]32)OCO4)ccc1O | 83%
13 | COc1cc([C@@H]2c3cc4c(cc3[C@@H](NCc3ccc(F)cc3)[C@H]3COC(=O)[C@H]23)OCO4)cc(OC)c1O | 169%
14 | CCOC(=O)CC[C@H](NC(=O)c1ccc(N[C@@H]2c3cc4c(cc3[C@@H](c3cc(OC)c(O)c(OC)c3)[C@H]3C(=O)OC[C@@H]32)OCO4)cc1)C(=O)OCC | 83%
15 | COc1cc([C@@H]2c3cc4c(cc3[C@@H](NCc3ccc([N+](=O)[O-])cc3)[C@H]3COC(=O)[C@H]23)OCO4)cc(OC)c1O | 216%
16 | COc1cc([C@@H]2c3cc4c(cc3[C@@H](Nc3ccccc3Cl)[C@H]3COC(=O)[C@H]23)OCO4)cc(OC)c1O | 32%
17 | COc1cc([C@@H]2c3cc4c(cc3[C@@H](OC(=O)c3ccc(N)cc3)[C@H]3COC(=O)[C@H]23)OCO4)cc(OC)c1O | 94%
18 | COc1cc([C@@H]2c3cc4c(cc3[C@@H](Nc3ccc(F)cc3)[C@H]3COC(=O)[C@H]23)OCO4)cc(OC)c1O | 213%
19 | COc1cc(CN[C@@H]2c3cc4c(cc3[C@@H](c3cc(OC)c(O)c(OC)c3)[C@H]3C(=O)OC[C@@H]32)OCO4)cc(OC)c1 | 144%
20 | COc1cc([C@@H]2c3cc4c(cc3[C@@H](Sc3ccc(O)cc3)[C@H]3COC(=O)[C@H]23)OCO4)cc(OC)c1O | 10%
21 | COc1cc([C@@H]2c3cc4c(cc3[C@@H](NC(=O)c3ccc(C#N)cc3)[C@H]3COC(=O)[C@H]23)OCO4)cc(OC)c1O | 159%

Row | SMILES | Protein-DNA complex formation
22 | COc1cc([C@@H]2c3cc4c(cc3[C@@H](NC(=O)c3ccc([N+](=O)[O-])cc3)[C@H]3COC(=O)[C@H]23)OCO4)cc(OC)c1O | 160%
23 | COc1cc([C@@H]2c3cc4c(cc3[C@@H](Nc3ccc5c(c3)OCCO5)[C@H]3COC(=O)[C@H]23)OCO4)cc(OC)c1O | 279%
24 | COc1cc([C@@H]2c3cc4c(cc3[C@@H](NC[C@H](C)O)[C@H]3COC(=O)[C@H]23)OCO4)cc(OC)c1O | 167%
25 | CCOC(=O)c1ccccc1N[C@@H]1c2cc3c(cc2[C@@H](c2cc(OC)c(O)c(OC)c2)[C@H]2C(=O)OC[C@@H]21)OCO3 | 4%
26 | COc1cc([C@@H]2c3cc4c(cc3[C@@H](Nc3cccc([N+](=O)[O-])c3)[C@H]3COC(=O)[C@H]23)OCO4)cc(OC)c1O | 230%
27 | COc1cc([C@@H]2c3cc4c(cc3[C@@H](Nc3cccc(Br)c3)[C@H]3COC(=O)[C@H]23)OCO4)cc(OC)c1O | 62%
28 | COc1cc([C@@H]2c3cc4c(cc3[C@@H](NCc3cccc(C#N)c3)[C@H]3COC(=O)[C@H]23)OCO4)cc(OC)c1O | 225%
29 | COc1cc([C@@H]2c3cc4c(cc3[C@@H](Nc3ccccc3O)[C@H]3COC(=O)[C@H]23)OCO4)cc(OC)c1O | 151%
30 | COc1cc([C@@H]2c3cc4c(cc3[C@@H](NCc3ccccc3[N+](=O)[O-])[C@H]3COC(=O)[C@H]23)OCO4)cc(OC)c1O | 144%
31 | COc1cc([C@@H]2c3cc4c(cc3[C@@H](Nc3cc([N+](=O)[O-])ccc3O)[C@H]3COC(=O)[C@H]23)OCO4)cc(OC)c1O | 15%
32 | COc1cc([C@@H]2c3cc4c(cc3[C@@H](Oc3ccc(O)cc3)[C@H]3COC(=O)[C@H]23)OCO4)cc(OC)c1O | 34%
33 | COC(=O)c1cc(N[C@@H]2c3cc4c(cc3[C@@H](c3cc(OC)c(O)c(OC)c3)[C@H]3C(=O)OC[C@@H]32)OCO4)cc(C(=O)OC)c1 | 50%
34 | COc1cc([C@@H]2c3cc4c(cc3[C@@H](Nc3cccc(F)c3)[C@H]3COC(=O)[C@H]23)OCO4)cc(OC)c1O | 158%
35 | COc1cc([C@@H]2c3cc4c(cc3[C@@H](Nc3ccc(C(=O)O)cc3)[C@H]3COC(=O)[C@H]23)OCO4)cc(OC)c1O | 6.9% and 1.9%
36 | COc1cc([C@@H]2c3cc4c(cc3[C@@H](NC(=O)c3ccc(F)cc3)[C@H]3COC(=O)[C@H]23)OCO4)cc(OC)c1O | 117%
37 | COc1cc([C@@H]2c3cc4c(cc3[C@@H](NC(=O)c3cccc(F)c3)[C@H]3COC(=O)[C@H]23)OCO4)cc(OC)c1O | 116%
38 | COc1cc([C@@H]2c3cc4c(cc3[C@@H](Nc3ccc(Br)cc3)[C@H]3COC(=O)[C@H]23)OCO4)cc(OC)c1O | 179%
39 | COc1cc([C@@H]2c3cc4c(cc3[C@@H](N)[C@H]3COC(=O)[C@H]23)OCO4)cc(OC)c1O | 36.4%
40 | COc1cc([C@@H]2c3cc4c(cc3[C@@H](N[C@@H](C)CO)[C@H]3COC(=O)[C@H]23)OCO4)cc(OC)c1O | 162%
41 | COc1cc([C@@H]2c3cc4c(cc3[C@@H](Nc3ccc(Cl)cc3)[C@H]3COC(=O)[C@H]23)OCO4)cc(OC)c1O | 99%
42 | COc1cc([C@@H]2c3cc4c(cc3[C@@H](Nc3cccc(O)c3)[C@H]3COC(=O)[C@H]23)OCO4)cc(OC)c1O | 290%

Row | SMILES | Protein-DNA complex formation
43 | CCCN[C@@H]1c2cc3c(cc2[C@@H](c2cc(OC)c(O)c(OC)c2)[C@H]2C(=O)OC[C@@H]21)OCO3 | 69.7%
44 | COc1cc([C@@H]2c3cc4c(cc3[C@@H](Nc3ccc(N5CCOCC5)cc3)[C@H]3COC(=O)[C@H]23)OCO4)cc(OC)c1O | 140%
45 | COc1cc([C@@H]2c3cc4c(cc3[C@@H](Nc3cccc(N)c3)[C@H]3COC(=O)[C@H]23)OCO4)cc(OC)c1O | 140%
46 | COc1cc([C@@H]2c3cc4c(cc3[C@@H](NCCO)[C@H]3COC(=O)[C@H]23)OCO4)cc(OC)c1O | 121%
47 | COc1cc([C@@H]2c3cc4c(cc3[C@@H](Nc3ccc([N+](=O)[O-])cc3)[C@H]3COC(=O)[C@H]23)OCO4)cc(OC)c1O | 323%
48 | COc1cc([C@@H]2c3cc4c(cc3[C@@H](Nc3ccc5c(c3)OCO5)[C@H]3COC(=O)[C@H]23)OCO4)cc(OC)c1O | 164%
49 | COc1cc([C@@H]2c3cc4c(cc3[C@@H](NCc3cccc(F)c3)[C@H]3COC(=O)[C@H]23)OCO4)cc(OC)c1O | 216%
50 | COc1cc([C@@H]2c3cc4c(cc3[C@@H](Nc3ccc(I)cc3)[C@H]3COC(=O)[C@H]23)OCO4)cc(OC)c1O | 64%
51 | COc1cc([C@@H]2c3cc4c(cc3[C@@H](Nc3cc(F)cc(F)c3)[C@H]3COC(=O)[C@H]23)OCO4)cc(OC)c1O | 115%
52 | COc1cc([C@@H]2c3cc4c(cc3[C@@H](Nc3cccnc3)[C@H]3COC(=O)[C@H]23)OCO4)cc(OC)c1O | 148%
53 | COc1cc([C@@H]2c3cc4c(cc3[C@@H](NC(=O)c3ccccc3F)[C@H]3COC(=O)[C@H]23)OCO4)cc(OC)c1O | 128%
54 | COc1cc([C@@H]2c3cc4c(cc3[C@@H](NC(=O)c3cccc(C#N)c3)[C@H]3COC(=O)[C@H]23)OCO4)cc(OC)c1O | 149%
55 | COCCN[C@@H]1c2cc3c(cc2[C@@H](c2cc(OC)c(O)c(OC)c2)[C@H]2C(=O)OC[C@@H]21)OCO3 | 111%
56 | COc1cc([C@@H]2c3cc4c(cc3[C@@H](Nc3cnc5ccccc5c3)[C@H]3COC(=O)[C@H]23)OCO4)cc(OC)c1O | 123%
57 | COc1cc([C@@H]2c3cc4c(cc3[C@@H](NC(=O)c3ccc(C(C)=O)cc3)[C@H]3COC(=O)[C@H]23)OCO4)cc(OC)c1O | 124%
58 | COc1cc([C@@H]2c3cc4c(cc3[C@H](NCCO)[C@H]3COC(=O)[C@H]23)OCO4)cc(OC)c1O | 0%
59 | COc1cc([C@@H]2c3cc4c(cc3[C@@H](Nc3ccccn3)[C@H]3COC(=O)[C@H]23)OCO4)cc(OC)c1O | 97%
60 | COc1cccc(N[C@@H]2c3cc4c(cc3[C@@H](c3cc(OC)c(O)c(OC)c3)[C@H]3C(=O)OC[C@@H]32)OCO4)c1 | 104%
61 | COc1cc([C@@H]2c3cc4c(cc3[C@@H](O[C@@H]3O[C@@H]5CO[C@@H](C)O[C@H]5[C@H](O)[C@H]3O)[C@H]3COC(=O)[C@H]23)OCO4)cc(OC)c1O | 100%
62 | COc1cc([C@@H]2c3cc4c(cc3[C@@H](NCc3ccccc3N)[C@H]3COC(=O)[C@H]23)OCO4)cc(OC)c1O | 184%
63 | COc1cc([C@@H]2c3cc4c(cc3[C@@H](NCc3ccccc3)[C@H]3COC(=O)[C@H]23)OCO4)cc(OC)c1O | 181%
